Source: ChEMBL document CHEMBL4393740, “Preparation and biological evaluation of soluble tetrapeptide epoxyketone proteasome inhibitors” (Bioorg Med Chem, 2019)

Legend:
[1] = biological target: T1, Proteasome Macropain subunit MB1 (Homo sapiens, UniProt P28074); assay: Inhibition of human chymotrypsin-like activity of 20S proteasome using Suc-LLVY-AMC as substrate pre-incubated for 10 mins followed by substrate addition and measured after 1 hr by spectrofluorimetry; settings: read-out: IC50
T1 sequence (P28074 whole entry): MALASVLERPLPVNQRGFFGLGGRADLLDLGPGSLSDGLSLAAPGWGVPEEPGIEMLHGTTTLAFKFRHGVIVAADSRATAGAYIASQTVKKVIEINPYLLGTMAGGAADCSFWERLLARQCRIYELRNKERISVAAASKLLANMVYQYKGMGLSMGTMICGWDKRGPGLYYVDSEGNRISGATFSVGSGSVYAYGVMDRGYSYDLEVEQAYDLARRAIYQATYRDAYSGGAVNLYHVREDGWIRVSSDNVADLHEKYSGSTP

[2] = Half life in rat liver microsomes at 1 uM pre-incubated for 5 mins followed by NADP+ addition and measured up to 20 mins by LC-MS analysis; assay type: ADME, Microsome
[3] = Half life in monkey liver microsomes at 1 uM pre-incubated for 5 mins followed by NADP+ addition and measured up to 20 mins by LC-MS analysis; assay type: ADME, Macaca mulatta, Microsome; settings: rhesus monkey
[4] = Half life in BALB/c mouse liver microsomes at 1 uM pre-incubated for 5 mins followed by NADP+ addition and measured up to 20 mins by LC-MS analysis; assay type: ADME, Microsome
How it was run: (§1)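 Mixture held 1 µM compound, 0.5 mg/mL microsomal protein (in-house pooled Balb/c mouse or pooled human), 100 mM Tris-HCl pH 7.4, and an NADPH-generating system (5 mM isocitric acid, 0.2 U/mL isocitric dehydrogenase, 5 mM MgCl2, 1 mM NADP+). Preincubated 5 min at 37 °C, started with NADP+, sampled at 0, 5, 10, 20 min. Quenched with cold acetonitrile containing 1 µM phenytoin internal standard. Compound loss measured by LC-MS/MS. Controls omitted NADPH and/or microsomes.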

[5] = Half life in dog liver microsomes at 1 uM pre-incubated for 5 mins followed by NADP+ addition and measured up to 20 mins by LC-MS analysis; assay type: ADME, Canis lupus familiaris, Microsome
[6] = Half life in human liver microsomes at 1 uM pre-incubated for 5 mins followed by NADP+ addition and measured up to 20 mins by LC-MS analysis; assay type: ADME, Microsome; how it was run: as §1
[7] = Intrinsic clearance in rat liver microsomes at 1 uM pre-incubated for 5 mins followed by NADP+ addition and measured up to 20 mins by LC-MS analysis; assay type: ADME, Microsome; settings: read-out: CLH
[8] = Intrinsic clearance in BALB/c mouse liver microsomes at 1 uM pre-incubated for 5 mins followed by NADP+ addition and measured up to 20 mins by LC-MS analysis; assay type: ADME, Microsome; settings: read-out: CLH; how it was run: as §1
[9] = Intrinsic clearance in dog liver microsomes at 1 uM pre-incubated for 5 mins followed by NADP+ addition and measured up to 20 mins by LC-MS analysis; assay type: ADME, Canis lupus familiaris, Microsome; settings: read-out: CLH
[10] = Intrinsic clearance in monkey liver microsomes at 1 uM pre-incubated for 5 min followed by NADP+ addition and measured up to 20 mins by LC-MS analysis; assay type: ADME, Macaca mulatta, Microsome; settings: rhesus monkey, read-out: CLH
[11] = Intrinsic clearance in human liver microsomes at 1 uM pre-incubated for 5 min followed by NADP+ addition and measured up to 20 mins by LC-MS analysis; assay type: ADME, Microsome; settings: read-out: CLH; how it was run: as §1
RPMI-8226 [12] = assay: Antitumour activity against luciferase expressing human RPMI8226 cells xenografted in NOD/SCID mouse assessed as tumor growth at 2 mg/kg, iv qd for 21 days by caliper method relative to control; assay type: functional
How it was run: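 NOD/SCID mice given subcutaneous 5 × 10^6 luciferase-expressing RPMI-8226 cells. Randomized at mean tumour 100-150 mm3, n = 3 per group. Dosed i.v. 2 mg/kg QD for 3 weeks. Tumour also imaged by IVIS, ROI […] taken 3 min after D-luciferin 150 mg/kg. Caliper volume V = length×width²/2, RTV = Vt/V0. T/C% = mean RTV treated / mean RTV control × 100.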

ARH-77 = assay: Antitumour activity against human ARH77 cells xenografted in nude mouse assessed as tumor growth at 5mg/kg, iv dosed at day 1 ,4, 8 ,11, 15 and 18 for 3 weeks and measured every 2 days by caliper method relative to control; assay type: functional
How it was run: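 Nude mice given subcutaneous 1 × 10^7 ARH77 cells. Randomized at mean tumour 100-150 mm3 into treatment and control groups, n = 5. Dosed i.v. 5 mg/kg on days 1, 4, 8, 11, 15 and 18 for 3 weeks. Tumours sized by caliper, V = length×width²/2, RTV = Vt/V0. T/C% = mean RTV treated / mean RTV control × 100.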

RPMI-8226 [13] = assay: Cytotoxicity against human RPMI8226 cells assessed as cell viability measured after 72 hrs by celltiter96 aqueous cell proliferation assay; assay type: functional, cell-based; settings: RPMI-8226, 72 h
How it was run: (§2)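 Suspension cells in log phase plated at 5000 (RPMI8226) or 10000 (U266B1) cells per well. Viability read after 72 h by MTS-type CellTiter 96 AQueous One assay on a plate reader. IC50 reported, three repeats.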

U-266 = assay: Cytotoxicity against human U266B1 cells assessed as cell viability measured after 72 hrs by celltiter96 aqueous cell proliferation assay; assay type: functional, cell-based; settings: U-266, 72 h; how it was run: as §2
[14] = biological target: Voltage-gated inwardly rectifying potassium channel KCNH2 (Homo sapiens, UniProt Q12809); assay: Inhibition of human ERG in HEK293 cells assessed as effect on QT interval; assay type: cell-based; settings: human, hek293
[15] = Potency index, ratio of compound half life in human liver microsomes to carfilzomib half life in human liver microsomes; assay type: ADME, Microsome

Voltage-gated inwardly rectifying potassium channel KCNH2, sequence (Q12809 whole entry): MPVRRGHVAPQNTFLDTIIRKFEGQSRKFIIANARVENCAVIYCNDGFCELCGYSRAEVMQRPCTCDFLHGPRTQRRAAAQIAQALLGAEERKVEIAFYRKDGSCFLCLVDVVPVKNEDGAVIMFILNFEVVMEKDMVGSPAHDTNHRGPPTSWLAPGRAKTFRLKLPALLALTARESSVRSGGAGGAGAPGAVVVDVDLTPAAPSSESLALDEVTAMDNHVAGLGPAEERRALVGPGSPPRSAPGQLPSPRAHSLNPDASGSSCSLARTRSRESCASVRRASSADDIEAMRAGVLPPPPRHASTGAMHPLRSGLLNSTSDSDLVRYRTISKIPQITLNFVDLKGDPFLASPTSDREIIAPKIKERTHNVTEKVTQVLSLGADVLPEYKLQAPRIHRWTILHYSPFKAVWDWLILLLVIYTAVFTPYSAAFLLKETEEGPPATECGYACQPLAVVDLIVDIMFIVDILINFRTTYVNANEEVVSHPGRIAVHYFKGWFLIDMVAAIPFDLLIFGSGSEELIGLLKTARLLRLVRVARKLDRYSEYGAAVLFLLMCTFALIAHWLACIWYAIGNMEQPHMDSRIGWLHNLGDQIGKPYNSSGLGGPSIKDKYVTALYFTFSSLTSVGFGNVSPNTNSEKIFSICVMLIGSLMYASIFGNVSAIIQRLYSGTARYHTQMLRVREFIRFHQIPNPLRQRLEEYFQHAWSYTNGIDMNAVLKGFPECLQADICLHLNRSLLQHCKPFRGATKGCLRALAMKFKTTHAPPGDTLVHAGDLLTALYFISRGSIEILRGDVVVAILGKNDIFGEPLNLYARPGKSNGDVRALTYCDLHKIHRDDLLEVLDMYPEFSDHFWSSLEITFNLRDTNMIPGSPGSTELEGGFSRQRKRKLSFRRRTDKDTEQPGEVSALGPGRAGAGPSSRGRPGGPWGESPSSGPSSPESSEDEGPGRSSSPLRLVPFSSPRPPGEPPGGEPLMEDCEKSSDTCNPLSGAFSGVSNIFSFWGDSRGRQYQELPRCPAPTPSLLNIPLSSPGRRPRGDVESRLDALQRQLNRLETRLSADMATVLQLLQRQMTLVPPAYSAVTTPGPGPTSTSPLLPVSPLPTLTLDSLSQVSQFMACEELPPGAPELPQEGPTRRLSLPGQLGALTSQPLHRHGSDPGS

- IC50 [1]: 36.8 nM
- half-life at 1 µM [2]: 1.36 min
- half-life at 1 µM [3]: 0.211 min
- half-life at 1 µM [4]: 1.1 min
- half-life at 1 µM [5]: 0.243 min
- half-life at 1 µM [6]: 1.07 min
- microsomal CLint at 1 µM [7]: 1020 µL/min/mg
- microsomal CLint at 1 µM [8]: 1250 µL/min/mg
- microsomal CLint at 1 µM [9]: 5710 µL/min/mg
- microsomal CLint at 1 µM [10]: 6560 µL/min/mg
- microsomal CLint at 1 µM [11]: 1300 µL/min/mg
- Ratio [15]: 4
SMILES: CC(C)C[C@H](NC(=O)[C@H](Cc1cscn1)NC(=O)CN1CCOCC1)C(=O)N[C@@H](Cc1ccccc1)C(=O)N[C@@H](CC(C)C)C(=O)[C@@]1(C)CO1
- T/C (RPMI-8226 [12]): 49.5%
- T/C (ARH-77): 37.6%
- IC50 (RPMI-8226 [13]): 27.7 nM
- IC50 (U-266): 24.5 nM
- inhibition (INH) [14]: Not Active
